Experimental data from ChEMBL document CHEMBL2331506, “Design, synthesis, antiviral and cytostatic evaluation of novel isoxazolidine nucleotide analogues with a carbamoyl linker” (Bioorg Med Chem, 2013).
Activity calls are given as the source filed them. How the calls were made is not given here.

Tests used:
Human alphaherpesvirus 1 [1] = experiment: Antiviral activity against Herpes simplex virus 1 KOS infected in human HEL cells assessed as reduction of virus-induced cytopathogenicity at 250 uM; type: functional, organism-based
In short: (§1)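 Confluent monolayers (HEL fibroblasts, Vero, or HeLa cells as listed) were infected with 100 CCID50 of virus in the presence of varying compound concentrations. Virus-induced cytopathicity or plaque formation was scored once cytopathicity was complete in untreated infected controls. EC50 was taken as the concentration reducing cytopathogenicity or plaque formation by 50%.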

Human alphaherpesvirus 2 = experiment: Antiviral activity against Herpes simplex virus 2 G infected in human HEL cells assessed as reduction of virus-induced cytopathogenicity at 250 uM; type: functional, organism-based; details: strain G; in short: as §1
MDCK = experiment: Cytotoxicity against dog MDCK cells assessed as alteration of cell morphology up to 100 uM by microscopic analysis; type: cell-based, Canis lupus familiaris
In short: (§2)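 Uninfected host-cell cultures were exposed to compound and examined by microscopy. Cytotoxicity was expressed as the minimum cytotoxic concentration (MCC) causing a microscopically detectable alteration of normal cell morphology.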

[2] = test system: Respiratory syncytial virus; experiment: Antiviral activity against Respiratory syncytial virus long infected in human HeLa cells assessed as reduction of virus-induced cytopathogenicity at 250 uM; type: functional, organism-based; in short: as §1
Punta Toro virus = experiment: Antiviral activity against Punta Toro virus infected in african green monkey Vero cells assessed as reduction of virus-induced cytopathogenicity at 250 uM; type: functional, organism-based; in short: as §1
L1210 = experiment: Cytostatic activity against mouse L1210 cells assessed as inhibition of cell proliferation after 48 hrs by Coulter counter analysis; type: functional, cell-based; details: L1210, 48 h
In short: (§3)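 Each well received (5–7.5) × 10^4 tumor cells plus compound. L1210 cells grew 48 h and CEM and HeLa cells grew 72 h, at 37 °C in humidified CO2. Cells were then counted electronically, and IC50 was taken as the concentration inhibiting proliferation by 50%.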

[3] = test system: Vesicular stomatitis virus; experiment: Antiviral activity against Vesicular stomatitis virus infected in human HeLa cells assessed as reduction of virus-induced cytopathogenicity at 250 uM; type: functional, organism-based
In short: (§4)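 Confluent cell monolayers were infected with 100 CCID50 of virus while exposed to varying compound concentrations. Cytopathicity was scored once it was complete in untreated infected controls. EC50 was taken as the concentration that reduced virus-induced cytopathogenicity by 50%.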

Felid alphaherpesvirus 1 = experiment: Antiviral activity against Feline herpes virus infected in cat CRFK cells assessed as reduction of virus-induced cytopathogenicity at 250 uM; type: functional, organism-based
Human respirovirus 3 = experiment: Antiviral activity against Parainfluenza virus 3 infected in african green monkey Vero cells assessed as reduction of virus-induced cytopathogenicity at 250 uM; type: functional, organism-based; in short: as §1
[4] = test system: Human immunodeficiency virus 1; experiment: Antiviral activity against Human immunodeficiency virus 1 3B infected in human CEM cells assessed as reduction of virus-induced giant cell formation at 250 uM after 4 to 5 days; type: functional, organism-based; details: CCRF-CEM
In short: (§5)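 CEM cells at 3 × 10^5 cells/mL were infected with HIV at 100 CCID50 per mL in the presence of compound dilutions. They were held 4–5 days at 37 °C in humidified CO2. Syncytium (giant cell) formation was scored microscopically, and EC50 was taken as the concentration inhibiting giant cell formation by 50%.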

[5] = test system: Human immunodeficiency virus 2; experiment: Antiviral activity against Human immunodeficiency virus 2 ROD infected in human CEM cells assessed as reduction of virus-induced giant cell formation at 250 uM after 4 to 5 days; type: functional, organism-based; details: CCRF-CEM; in short: as §5
Vero = experiment: Cytotoxicity against african green monkey Vero cells assessed as alteration of cell morphology up to 100 uM by microscopic analysis; type: cell-based; details: chlorocebus sabaeus; in short: as §2
Human alphaherpesvirus 1 [6] = experiment: Antiviral activity against thymidine kinase-deficient, ACV-resistant Herpes simplex virus 1 KOS infected in human HEL cells assessed as reduction of virus-induced cytopathogenicity at 250 uM; type: functional, organism-based; in short: as §4
[7] = test system: Mammalian orthoreovirus 1; experiment: Antiviral activity against Reovirus 1 infected in african green monkey Vero cells assessed as reduction of virus-induced cytopathogenicity at 250 uM; type: functional, organism-based; in short: as §1
HeLa [8] = experiment: Cytostatic activity against human HeLa cells assessed as inhibition of cell proliferation after 72 hrs by Coulter counter analysis; type: functional, cell-based; in short: as §3
[9] = Cytotoxicity against cat CRFK cells assessed as alteration of cell morphology up to 100 uM by microscopic analysis; type: cell-based, Felis catus; in short: as §2
CCRF-CEM = experiment: Cytostatic activity against human CEM cells assessed as inhibition of cell proliferation after 72 hrs by Coulter counter analysis; type: functional, cell-based; in short: as §3
Influenza A virus [10] = experiment: Antiviral activity against Influenza A virus H1N1 infected in dog MDCK cells assessed as reduction of virus-induced cytopathogenicity at 250 uM; type: functional, organism-based; in short: as §4
Coxsackievirus B4 = experiment: Antiviral activity against Coxsackievirus B4 infected in african green monkey Vero cells assessed as reduction of virus-induced cytopathogenicity at 250 uM; type: functional, organism-based; in short: as §1
HeLa [11] = experiment: Cytotoxicity against human HeLa cells assessed as alteration of cell morphology up to 100 uM by microscopic analysis; type: cell-based; in short: as §2
Influenza A virus [12] = experiment: Antiviral activity against Influenza A virus H3N2 infected in dog MDCK cells assessed as reduction of virus-induced cytopathogenicity at 250 uM; type: functional, organism-based; in short: as §4
Sindbis virus = experiment: Antiviral activity against Sindbis virus infected in african green monkey Vero cells assessed as reduction of virus-induced cytopathogenicity at 250 uM; type: functional, organism-based; in short: as §1
HEL = experiment: Cytotoxicity against human HEL cells assessed as alteration of cell morphology up to 100 uM by microscopic analysis; type: cell-based; in short: as §2
Feline coronavirus = experiment: Antiviral activity against Feline coronavirus infected in cat CRFK cells assessed as reduction of virus-induced cytopathogenicity at 250 uM; type: functional, organism-based
Influenza B virus = experiment: Antiviral activity against Influenza B virus infected in dog MDCK cells assessed as reduction of virus-induced cytopathogenicity at 250 uM; type: functional, organism-based; in short: as §4
[13] = test system: Vesicular stomatitis virus; experiment: Antiviral activity against Vesicular stomatitis virus infected in human HEL cells assessed as reduction of virus-induced cytopathogenicity at 250 uM; type: functional, organism-based; in short: as §4

Structure (SMILES)	inhibition (Human alphaherpesvirus 1 [1])	inhibition (Human alphaherpesvirus 2)	Activity (MDCK)	inhibition [2]	inhibition (Punta Toro virus)	inhibition [3]	inhibition (Felid alphaherpesvirus 1)	inhibition (Human respirovirus 3)	inhibition [4]	inhibition [5]	Activity (Vero)	inhibition (Human alphaherpesvirus 1 [6])	inhibition [7]	Activity [9]	inhibition (Influenza A virus [10])	inhibition (Coxsackievirus B4)	Activity (HeLa [11])	inhibition (Influenza A virus [12])	inhibition (Sindbis virus)	Activity (HEL)	other results
CCOP(=O)(OCC)[C@H]1C[C@H](C(=O)Nc2ccc(C(C)=O)cc2)ON1C (mixture of isomers)	inactive	inactive	Non-toxic	inactive	inactive	inactive	inactive	inactive	inactive	inactive	Non-toxic	inactive	inactive	Non-toxic	inactive	inactive	Non-toxic	inactive	inactive	Non-toxic	IC50 (L1210): > 250 µM; IC50 (HeLa [8]): > 250 µM; IC50 (CCRF-CEM): > 250 µM; inhibition (Feline coronavirus): inactive; inhibition (Influenza B virus): inactive; inhibition [13]: inactive
CCOP(=O)(OCC)[C@@H]1C[C@H](C(=O)Nc2cccc(F)c2)ON1C (mixture of isomers)	inactive	inactive	Non-toxic	inactive	inactive	inactive	inactive	inactive	inactive	inactive	Non-toxic	inactive	inactive	Non-toxic	inactive	inactive	Non-toxic	inactive	inactive	Non-toxic	IC50 (L1210): 228 µM; IC50 (HeLa [8]): ≥ 250 µM; IC50 (CCRF-CEM): ≥ 250 µM; inhibition (Feline coronavirus): inactive; inhibition (Influenza B virus): inactive; inhibition [13]: inactive
CCOP(=O)(OCC)[C@H]1C[C@H](C(=O)Nc2ccccc2F)ON1C (mixture of isomers)	inactive	inactive	Non-toxic	inactive	inactive	inactive	inactive	inactive	inactive	inactive	Non-toxic	inactive	inactive	Non-toxic	inactive	inactive	Non-toxic	inactive	inactive	Non-toxic	IC50 (L1210): > 250 µM; IC50 (HeLa [8]): ≥ 250 µM; IC50 (CCRF-CEM): > 250 µM; inhibition (Feline coronavirus): inactive; inhibition (Influenza B virus): inactive; inhibition [13]: inactive
CCOP(=O)(OCC)[C@H]1C[C@H](C(=O)Nc2ccc(Cl)cc2)ON1C (relative stereo)	inactive	inactive	Non-toxic	inactive	inactive	inactive	inactive	inactive	inactive	inactive	Non-toxic	inactive	inactive	Non-toxic	inactive	inactive	Non-toxic	inactive	inactive	Non-toxic	IC50 (L1210): > 250 µM; IC50 (HeLa [8]): ≥ 250 µM; IC50 (CCRF-CEM): > 250 µM; inhibition (Feline coronavirus): inactive; inhibition (Influenza B virus): inactive; inhibition [13]: inactive
CCOP(=O)(OCC)[C@@H]1C[C@H](C(=O)Nc2cccc([N+](=O)[O-])c2)ON1C (mixture of isomers)	inactive	inactive	Non-toxic	inactive	inactive	inactive	inactive	inactive	inactive	inactive	Non-toxic	inactive	inactive	Non-toxic	inactive	inactive	Non-toxic	inactive	inactive	Non-toxic	inhibition (Feline coronavirus): inactive; inhibition (Influenza B virus): inactive; inhibition [13]: inactive
CCOP(=O)(OCC)[C@@H]1C[C@H](C(=O)Nc2cc(OC)cc(OC)c2)ON1C (mixture of isomers)	inactive	inactive	Non-toxic	inactive	inactive	inactive	inactive	inactive	inactive	inactive	Non-toxic	inactive	inactive	Non-toxic	inactive	inactive	Non-toxic	inactive	inactive	Non-toxic	inhibition (Feline coronavirus): inactive; inhibition (Influenza B virus): inactive; inhibition [13]: inactive
CCOP(=O)(OCC)[C@@H]1C[C@H](C(=O)Nc2ccccc2C(C)=O)ON1C (mixture of isomers)	inactive	inactive	Non-toxic	inactive	inactive	inactive	inactive	inactive	inactive	inactive	Non-toxic	inactive	inactive	Non-toxic	inactive	inactive	Non-toxic	inactive	inactive	Non-toxic	inhibition (Feline coronavirus): inactive; inhibition (Influenza B virus): inactive; inhibition [13]: inactive
